Screens (PubChem BioAssay)
In the library only some 3% were active in any assay of this set; here they are far more common.
DDE Tn7 FP inh – disrupts Tn7 cyclic peptide binding to fibrin D-Dimer-E complex; 0.13% of 370,000 active; AID 720508; P02675; inhibition, % at 8.3 µM; FP displacement of FITC-Tn7 peptide from fibrin DD(E); 0% = median of compound wells per plate;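 active = inhibition above the mean of compounds falling within the control limits plus 3 SD of them, cut at about 14% in these data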
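System: human fibrin DD(E); quantity: Fibrin-DD(E) at 2 µM final; also added: fluorescent Tn7 probe at 0.1 µM; compound dosing: single nominal test concentration of 8.3 µM per compound; schedule: 10 min preincubation, 3 h with tracer, room temperature; detection: fluorescence polarization of the labelled Tn7 tracer; repeats: one replicate per compound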
KLK7 zymogen act – proKLK7 (human) activation, primary screen. 0.9% of 370,000 active. AID 652039. P49862. purified proKLK7, EDANS-DABCYL substrate fluorescence; 100% is mature enzyme control, 0% vehicle. activation, % at 7 µM;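 active = activation above the mean of all tested compounds plus 3 SD, computed per campaign excluding outliers beyond control limits, cut at about 13% in these data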
NRP1-CendR mod – modulators of CendR peptide binding to human neuropilin-1. O14786. FAM-RPARPAR peptide binding to NRP-1, fluorescence polarization. 0.85% of 360,000 active. AID 602438. inhibition, % at 25 µM;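 active = inhibition or corrected inhibition above about 18%, plus a signal ratio from 0.5 to 1.5, limit read from the data, passing the limit was not always enough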
PLC-beta3 inh – blocks human PLC-beta3 enzyme activity; Q01970; Purified PLC-beta3, fluorogenic substrate, fluorescence; inhibition, % at 12.2 µM; 0.18% of 370,000 active; in the data active = inhibition above about 11%
PLC-gamma1 inh – inhibitors of human phospholipase C gamma1; purified PLC-gamma1, fluorogenic substrate, fluorescence; AID 720700; 0.84% of 370,000 active; inhibition, % at 12.2 µM; in the data active = inhibition above about 9.5%
Tn6 DDE FP – DD(E)-Tn6 binding inhibition, primary FP screen | Fibrin DD(E) TRITC-Tn6 fluorescence polarization displacement | 0.21% of 370,000 active | inhibition, % at 8.3 µM | P02675;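 active = inhibition above a per-campaign cutoff: mean of compounds within control limits plus 3 SD, cut at about 15% in these data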
A number is an active result; . = inactive; / = not tested or not shown.

SMILES	DDE Tn7 FP inh	KLK7 zymogen act	NRP1-CendR mod	PLC-beta3 inh	PLC-gamma1 inh	Tn6 DDE FP
CC1(C)CC(=O)/C(=C\c2cccc([N+](=O)[O-])c2)C(C)(C)N1	.	.	31	.	.	.
CC(C)Oc1ccc2c3c(c(=O)oc2c1)CCC3	.	.	.	.	.	.
CCCCOCCCNC(=O)C[C@H]1C[C@@]2(C(=O)OC)C(=C[C@H](C(C)C)O[C@@H]2C2CC2)N(CCc2ccc(OC)c(OC)c2)C1=O	.	.	/	.	.	.
C=CCN1c2ccccc2[C@]23C[C@@H](C(=O)OC)N(C(=O)C4CCC4)C2=NC(C(=O)OC)=C(C(=O)OC)[C@H]13	.	.	25	.	.	.
Cc1ccc(S(=O)(=O)NCc2ccncc2)cc1C	.	.	22	.	.	.
CCCCCN1CCCCC(NC(=O)c2ccc(F)c(F)c2)C1=O (stereo unspecified)	.	.	/	.	.	.
NC(=O)c1ccsc1NC(=O)COC(=O)c1ccccc1F	.	.	.	.	.	.
O=C(Cn1c(=S)[nH]c2ccccc21)c1ccccc1	.	.	32.8	.	.	.
COc1ccc(CC(=O)Cc2ccc(OC)c(OC)c2)cc1OC	14	.	.	.	.	.
COc1ccc(CNC(=S)OC2CCC23CCC(c2ccccc2)CC3)cc1 (stereo unspecified)	.	.	/	.	.	.
O=C(Cc1csc(NC(=O)Nc2ccc(Cl)cc2)n1)NCc1cccnc1	.	.	34	.	.	.
CCCCN(c1ccccc1)S(=O)(=O)c1ccc2c(c1)CCN2C(=O)CCC(=O)O	.	.	25	.	.	.
COc1ccc(NC(=O)c2oc3ccccc3c2NC(=O)C2CCCO2)cc1OC (stereo unspecified)	.	.	.	.	.	.
Cc1ccc(C(=O)Nc2nnc([C@H]3C[C@H](O)[C@@H](CO)O3)s2)cc1	.	.	30.0	.	.	.
COc1ccc(NC(=O)CN(C)CC(=O)Nc2cccc(F)c2)cc1Cl	.	.	28	.	.	.
COC(=O)C1CN(Cc2cn(Cc3ccc(F)cc3)nn2)CCS(=O)(=O)N1Cc1ccc(C)cc1 (stereo unspecified)	.	.	/	.	.	.
CC(C)CN(C(=O)COC(=O)C1c2ccccc2Oc2ccccc21)C1CCS(=O)(=O)C1 (stereo unspecified)	.	.	24	.	.	.
COc1ccccc1C=NNC(=O)CSc1nc2ccccc2n1Cc1ccc(Cl)cc1	.	.	/	.	.	.
O=C(COC(=O)c1cc(-c2ccccc2)nc2ccccc12)NC1CC1	.	.	.	.	.	.
COc1ccc(C(=S)N2CCOCC2)cc1OC(=O)c1cc([N+](=O)[O-])c(C)c([N+](=O)[O-])c1	.	.	28	.	.	.
CCN1C[C@@H]2[C@@H]3C(=O)N(Cc4ccccc4)C(=O)[C@@H]3[C@](CC)(C1=O)N2C(=O)c1ccc(C(C)(C)C)cc1	.	.	26	.	.	.
CC[C@]12c3[nH]c4cc(-c5ccco5)ccc4c3CCN1C(=O)[C@@H](CC(=O)NCC13CC4CC(CC(C4)C1)C3)C[C@@H]2C(=O)N1CCN(C(=O)c2ccco2)CC1	.	.	.	.	.	.
CC(Sc1ncccn1)C(=O)NC1(C#N)CCCCC1 (stereo unspecified)	.	.	25.7	.	.	.
Cc1nc(C(=O)O)cc2c1[nH]c1ccccc12	.	59	.	.	.	.
COc1cccc(C(=O)N2N=C(c3ccccc3)CC2(O)C(F)(F)F)c1 (stereo unspecified)	.	.	27	.	.	.
SMILES	DDE Tn7 FP inh	KLK7 zymogen act	NRP1-CendR mod	PLC-beta3 inh	PLC-gamma1 inh	Tn6 DDE FP
O=C(O)c1cc(NCc2ccc(F)cc2)ccc1N1CCOCC1	.	.	46	.	.	.
CN(C)Cc1ccccc1C(O)(c1ccccc1)c1ccccc1	.	.	.	.	.	.
Cc1ccccc1N1C(=O)c2ccccc2NC1c1ccncc1 (stereo unspecified)	.	.	28	.	.	.
CCN(CC(=O)NCc1cccs1)C(=O)c1ccc(S(=O)(=O)N(C)c2ccccc2)cc1	.	.	21	.	.	.
Cc1cccc(CCN2CCN=C2Nc2ccccc2)c1	.	.	27	.	.	.
COc1ccc2cc3[n+](cc2c1O)CCc1cc2c(cc1-3)OCO2	.	.	31	.	.	.
O=c1oc2c(-c3cccc(F)c3)cc(O)cc2s1	.	.	33	.	.	.
O=C(COc1ccc(Cl)cc1)NCc1nnc(SCC(=O)Nc2ccccc2)o1	.	.	.	.	.	.
C=CCN1[C@H](C)COc2cc(N3CCSCC3)ccc2S1(=O)=O	.	.	/	.	.	.
CC(=O)Nc1ccc(C(=O)N2CCCCC2c2cc(C(=O)Nc3ccccc3Cl)no2)cc1 (stereo unspecified)	.	.	24	.	.	.
CC(=O)N1[C@@H](CO)[C@@H](c2ccc(-c3cccc(F)c3)cc2)[C@@H]1CNCC1CCC1	.	.	/	.	.	.
Clc1ccc(C2=CC(c3ccco3)n3ncnc3N2)cc1 (stereo unspecified)	15.8	.	.	.	.	.
COc1ccccc1OCC(=O)NCC(c1cccs1)N1CCOCC1 (stereo unspecified)	.	.	24.9	.	.	.
Cc1ccc(SCCN2CCC(C(C)(C)C)CCC2=O)cc1 (stereo unspecified)	.	.	.	.	.	.
C=CCc1cccc(/C=N/n2c(C)nnc2C)c1O	.	.	20	.	.	.
Cc1ccc(Cl)cc1NC(=O)COC(=O)CCN1C(=O)C2CC=CCC2C1=O (stereo unspecified)	.	.	.	.	.	.
CCc1nc(Nc2ccccc2OC)c2oc3ccccc3c2n1	.	.	.	.	.	.
COc1ccc(NC(=O)COC(=O)[C@@H]2CCCN2C(=O)c2cccs2)cc1	.	.	29	.	.	.
COC(=O)[C@H](C(C)C)N1CCc2nnn(CC3CCCCC3)c2-c2ccccc2S1(=O)=O	.	.	/	.	.	.
COc1ccc2[nH]c(C)c(CN3CCCCC3)c(=O)c2c1	.	.	32	.	.	.
CC(=O)ON1C(C)(C)CC(OC(=O)c2ccccc2)CC1(C)C	.	.	.	.	.	.
COC(=O)[C@]12C[C@H](CC(=O)NCc3ccc(OC)c(OC)c3)C(=O)N(Cc3ccc(Cl)cc3Cl)C1=C[C@H](C(C)C)O[C@@H]2C1CC1	.	.	/	.	.	.
Cc1ccc(S(=O)(=O)N2OC(c3ccccc3)C[C@H]2CC=C(c2ccccc2)c2ccccc2)cc1 (stereo partly specified)	.	/	/	.	.	.
Cc1ccc(C)c(OCC(=O)Nc2ccc3c(c2)OCO3)c1C	.	.	.	.	12	.
Cc1ccc(NCC(=O)N/N=C/c2cccc(Oc3ccccc3)c2)cc1	.	.	40.6	.	.	.
